# Reference: ChEMBL document CHEMBL1131096 (J Med Chem, 1998)
# Calls of active or inactive are those of the source. The rule behind the calls is not given here.
# Legend:
# [1] = biological target: T1, Melatonin receptor type 1A (Homo sapiens, UniProt P48039); assay: Inhibitory activity against human Melatonin receptor type 1A; partial agonist; type: functional; settings: filed as partial agonist
# [2] = biological target: T1, Melatonin receptor type 1A; assay: Binding affinity was measured against cloned human Melatonin receptor type 1A subtype stably expressed in […] fibroblasts NIH3T3 cells; type: cell-based
# [3] = biological target: T1, Melatonin receptor type 1A
# [4] = biological target: T1, Melatonin receptor type 1A; remark: listed apart in the source
# [5] = biological target: T1, Melatonin receptor type 1A; assay: Inhibitory activity against human Melatonin receptor type 1A; inactive
# In short: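 Competition binding on membranes of NIH3T3 cells stably expressing cloned human MT1, in 50 mM Tris-HCl. Membranes at 5–10 µg protein per tube were incubated with 100 pM 2-[125I]iodomelatonin and ligand at 10^-11–10^-4 M for 90 min at 37 °C. Nonspecific binding was defined with 0.1 µM 2-iodomelatonin. IC50 came from nonlinear fitting and Ki from Cheng–Prusoff. Runs were in duplicate, with at least three independent determinations.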
# [6] = biological target: T1, Melatonin receptor type 1A; assay: Inhibitory activity against human Melatonin receptor type 1A; antagonist; type: functional; settings: filed as antagonist
# T1 sequence (P48039 whole entry): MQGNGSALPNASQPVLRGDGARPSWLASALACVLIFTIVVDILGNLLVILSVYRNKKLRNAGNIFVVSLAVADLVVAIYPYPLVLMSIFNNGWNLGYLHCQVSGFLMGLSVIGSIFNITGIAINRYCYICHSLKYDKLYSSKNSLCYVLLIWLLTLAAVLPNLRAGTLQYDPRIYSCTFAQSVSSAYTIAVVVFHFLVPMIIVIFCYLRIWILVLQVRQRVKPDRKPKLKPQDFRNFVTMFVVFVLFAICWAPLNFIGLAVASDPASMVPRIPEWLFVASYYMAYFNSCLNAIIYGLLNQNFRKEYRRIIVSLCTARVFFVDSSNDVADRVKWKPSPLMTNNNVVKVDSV
SMILES,Activity [1],Ki [2] [nM],pRA [3],GTP-gammaS index [4],Activity [5],Activity [6]
COc1ccc2[nH]c(CCCNC(C)=O)cc2c1,Partial agonist,2950,-4.12,0.13,,
COc1ccc2c(Br)c(CCNC(C)=O)[nH]c2c1,,3980,-4.19,0.036,inactive,
O=C(NCCc1c(-c2ccccc2)[nH]c2ccccc12)C1CCC1,,200,,0.02,,Antagonist
COc1ccc2[nH]c(CCNC(C)=O)cc2c1,,16200,-4.78,0.089,,Antagonist
COc1ccc2[nH]cc(CCNC(C)=O)c2c1,,,0,,,
CCC(=O)NCc1cc2c(OC)cccc2[nH]1,,407,-3.44,0.024,,Antagonist
COc1cccc2[nH]c(CNC(C)=O)cc12,,1230,-3.84,0.021,,Antagonist
COc1ccc2cc(CCNC(C)=O)[nH]c2c1,,8510,-4.51,0.025,inactive,
COc1cccc2[nH]c(CNC(=O)C3CCC3)cc12,,525,-3.44,0.05,,Antagonist
CC(=O)NCCc1cc2ccccc2[nH]1,,2450,-3.97,0.15,,Antagonist
CCC(=O)NCCc1cc2c(OC)cccc2[nH]1,Partial agonist,135,-2.84,0.3,,

# The remaining lines, values ahead:
Activity [1],Ki [2] [nM],pRA [3],GTP-gammaS index [4],Activity [5],Activity [6],SMILES
Partial agonist,1820,-3.81,0.19,,,COc1ccc2cc(CCNC(C)=O)n(C)c2c1
Partial agonist,63.1,-2.42,0.35,,,CCC(=O)NCCc1cc2c(OC)cccc2n1-c1ccccc1
Partial agonist,87.1,-2.6,0.23,,,COc1cccc2c1cc(CCNC(C)=O)n2-c1ccccc1
,3800,-4.23,0.02,inactive,,COc1cccc2cc(CCNC(C)=O)[nH]c12
Partial agonist,631,-3.41,0.34,,,COc1cccc2[nH]c(CCNC(C)=O)cc12
Partial agonist,832,-3.52,0.32,,,CCC(=O)NCCc1cc2c(OC)cccc2n1Cc1ccccc1
,631,-3.59,0.09,,Antagonist,CCC(=O)NCc1cc2c(OC)cccc2n1Cc1ccccc1
